Experimental data gathered from unrelated publications.
Each line is one published result; the experiments were not run side by side.
Read-out: binding
PIK3CG: Phosphatidylinositol 4,5-bisphosphate 3-kinase catalytic subunit gamma isoform (PIK3CG, Homo sapiens, UniProt P48736)
tspO: tspO (Cereibacter sphaeroides, UniProt Q9RFC8)
CREBBP bromodomain: CREB-binding protein, bromodomain (CREBBP, Homo sapiens, UniProt Q92793)

Nc1nc2c(ncn2[C@@H]2O[C@H](COP(=O)(O)OP(=O)(O)O)[C@@H](OP(=O)(O)OP(=O)(O)O)[C@H]2O)c(=O)[nH]1 has a Kd of 130000 nM (Dihydrofolate synthase/folylpolyglutamate synthase (Escherichia coli, UniProt P08192); ITC).
For CC1=C(/C=C/C(C)=C/C=C/C(C)=C/C=O)C(C)(C)CCC1, the Kd was 894 nM (Cellular retinoic acid-binding protein 2 (CRABP2, Homo sapiens, UniProt P29373, L122E/R112E/R133K); fluorescence).
The Kd of OC[C@H]1OC(O)[C@H](O)[C@@H](O)[C@@H]1O (some centres unmarked) is reported as 3260 nM (Nucleolar RNA helicase 2 (Homo sapiens, UniProt Q9NR30); MST).
CCC(=O)N1CCC(C(=O)N(C)CC(=O)N2CCN(c3nc(-c4cnc(N)nc4C(F)F)nc(N4CCOCC4)n3)CC2)CC1 has a Kd of 16 nM (PIK3CG; competition with immobilised ligand).
Cc1cc2nc3c(=O)[nH]c(=O)nc-3n(C[C@H](O)[C@H](O)[C@H](O)CO)c2cc1C has a Kd of 127 nM (Riboflavin-binding protein (Gallus gallus, UniProt P02752); ITC).
C=CC1=C(C)c2cc3[nH]c(cc4nc(cc5[nH]c(cc1n2)c(C)c5CCC(=O)O)C(CCC(=O)O)=C4C)c(C)c3C=C gave a Kd of 900 nM (tspO; fluorescence).
With C=CC(=O)N1CCC(C(=O)N(C)CC(=O)N2CCN(c3nc(-c4cnc(N)nc4C(F)F)nc(N4CCOCC4)n3)CC2)CC1 the Kd was 9.4 nM (PIK3CG; competition with immobilised ligand).
For Cc1cc(/N=N/c2ccc(S(=O)(=O)O)cc2)cc(C)c1O, the Kd was 44000 nM (CREBBP bromodomain; fluorescence).
Cn1cc(C(=O)Nc2cccc(C(=O)O)c2)ccc1=O gave a Kd of 4100 nM (CREBBP bromodomain; competition with immobilised ligand).
With CCOc1cc(-c2nncn2C)ccc1Nc1ncc2cc(C)nc(NCC(C)(C)C)c2n1 the Kd was greater than 10000 nM (Mitogen-activated protein kinase kinase kinase 15 (MAP3K15, Homo sapiens, UniProt Q6ZN16); competition with immobilised ligand).
With C=CC1=C(C)C2=Cc3c(C=C)c(C)c4[n]3[Fe]([Cl])[n]3c(c(C)c(CCC(=O)O)c3=CC3=NC(=C4)C(C)=C3CCC(=O)O)=CC1=N2 the Kd was 900 nM (tspO; fluorescence).
